For assay [1], the target named is T1, Toll-like receptor 9 (Homo sapiens) (UniProt Q9NR96).
T1 sequence (whole entry): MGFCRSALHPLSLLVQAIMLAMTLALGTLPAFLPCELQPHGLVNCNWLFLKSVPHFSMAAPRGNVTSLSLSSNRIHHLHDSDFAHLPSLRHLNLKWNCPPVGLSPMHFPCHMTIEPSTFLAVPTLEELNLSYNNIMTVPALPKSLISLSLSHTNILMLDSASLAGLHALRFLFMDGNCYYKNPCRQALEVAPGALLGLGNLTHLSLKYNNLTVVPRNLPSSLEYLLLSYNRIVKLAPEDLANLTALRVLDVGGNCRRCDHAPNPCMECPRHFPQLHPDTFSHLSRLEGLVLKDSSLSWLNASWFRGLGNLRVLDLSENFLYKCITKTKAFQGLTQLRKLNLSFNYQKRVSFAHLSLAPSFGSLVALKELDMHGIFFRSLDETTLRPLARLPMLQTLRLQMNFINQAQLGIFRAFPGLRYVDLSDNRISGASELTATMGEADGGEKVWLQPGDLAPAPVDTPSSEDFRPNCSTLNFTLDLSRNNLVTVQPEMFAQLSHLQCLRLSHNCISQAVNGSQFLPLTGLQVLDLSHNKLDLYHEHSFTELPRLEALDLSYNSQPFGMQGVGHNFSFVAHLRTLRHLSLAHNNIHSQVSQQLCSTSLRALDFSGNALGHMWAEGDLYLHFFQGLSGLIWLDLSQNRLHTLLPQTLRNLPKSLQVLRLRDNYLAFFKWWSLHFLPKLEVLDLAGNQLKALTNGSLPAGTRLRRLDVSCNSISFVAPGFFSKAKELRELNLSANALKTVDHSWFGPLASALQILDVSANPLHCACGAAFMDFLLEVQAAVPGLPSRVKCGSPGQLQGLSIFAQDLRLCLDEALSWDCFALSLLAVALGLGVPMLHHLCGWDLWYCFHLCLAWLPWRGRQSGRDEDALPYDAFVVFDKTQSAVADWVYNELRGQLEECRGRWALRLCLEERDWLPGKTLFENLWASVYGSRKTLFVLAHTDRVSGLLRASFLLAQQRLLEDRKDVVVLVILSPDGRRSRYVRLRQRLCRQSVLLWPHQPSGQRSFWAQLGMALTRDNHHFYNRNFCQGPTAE
The experiment in a line: Induction of TLR9-mediated immune stimulation in human PBMC assessed as IL2R production at 10 ug/ml after 24 hrs by luminex multiplex assay (RVb = 0.02 +/- 0.01 ng/ml).

Assay [2] addresses T2, Toll-like receptor 9 (Mus musculus) (UniProt Q9EQU3).
T2 sequence (whole entry): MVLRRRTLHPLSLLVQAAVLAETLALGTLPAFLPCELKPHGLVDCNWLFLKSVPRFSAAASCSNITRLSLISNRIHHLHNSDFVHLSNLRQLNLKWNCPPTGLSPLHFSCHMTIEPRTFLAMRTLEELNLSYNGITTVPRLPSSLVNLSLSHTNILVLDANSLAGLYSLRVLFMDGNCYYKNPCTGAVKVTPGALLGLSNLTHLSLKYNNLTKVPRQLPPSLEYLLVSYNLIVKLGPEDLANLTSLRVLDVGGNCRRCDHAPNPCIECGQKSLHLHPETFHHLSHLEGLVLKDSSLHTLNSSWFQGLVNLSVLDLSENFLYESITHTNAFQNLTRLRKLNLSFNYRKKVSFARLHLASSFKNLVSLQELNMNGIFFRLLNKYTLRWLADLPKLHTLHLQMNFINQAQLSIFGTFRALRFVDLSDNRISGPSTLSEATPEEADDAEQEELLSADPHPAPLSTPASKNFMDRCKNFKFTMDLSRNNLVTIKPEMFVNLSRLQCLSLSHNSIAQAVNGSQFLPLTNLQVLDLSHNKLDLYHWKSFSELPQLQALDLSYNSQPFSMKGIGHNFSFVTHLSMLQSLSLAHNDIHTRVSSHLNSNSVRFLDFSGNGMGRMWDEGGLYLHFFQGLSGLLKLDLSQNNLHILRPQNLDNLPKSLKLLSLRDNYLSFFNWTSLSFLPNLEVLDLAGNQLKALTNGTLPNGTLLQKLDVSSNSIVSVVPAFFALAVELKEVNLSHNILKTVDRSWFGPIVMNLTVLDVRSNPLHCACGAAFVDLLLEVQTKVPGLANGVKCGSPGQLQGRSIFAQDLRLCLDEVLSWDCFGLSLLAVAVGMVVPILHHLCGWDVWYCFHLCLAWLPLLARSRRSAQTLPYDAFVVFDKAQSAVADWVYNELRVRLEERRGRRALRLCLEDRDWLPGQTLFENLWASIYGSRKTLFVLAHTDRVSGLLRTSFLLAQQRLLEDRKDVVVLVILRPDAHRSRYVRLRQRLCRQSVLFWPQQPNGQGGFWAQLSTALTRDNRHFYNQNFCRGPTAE
The experiment in a line: Induction of TLR9-mediated IL12 production in C57BL/6 mouse spleen cells after 24 hrs by ELISA. The assay is classed as cell-based. In outline:
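C57BL/6 mouse spleen cells were cultured with agonists at 0.1, 0.3, 1, 3 and 10 μg/mL for 24 h. Secreted IL-12 and IL-6 in the supernatants were measured by ELISA. Values are averages of triplicate wells from one representative of at least two independent experiments.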
In general terms: An ELISA detects its analyte on a solid surface through an enzyme-linked reagent.

The target of assay [3] is T1, Toll-like receptor 9 (Homo sapiens). The experiment in a line: Induction of TLR9-mediated immune stimulation in human PBMC assessed as MIP1beta production at 2 ug/ml after 24 hrs by luminex multiplex assay (RVb = 0.03 +/- 0.02 ng/ml).
For assay [4] the target is unchanged. Nature of the assay: Induction of TLR9-mediated immune stimulation in human PBMC assessed as RANTES production at 2 ug/ml after 24 hrs by luminex multiplex assay (RVb = 0.05 +/- 0.04 ng/ml).
Assay [5] has the same target. Nature of the assay: Induction of TLR9-mediated immune stimulation in human PBMC assessed as IL1Ralpha production at 10 ug/ml after 24 hrs by luminex multiplex assay (RVb = 0.12 +/- 0.03 ng/ml).
Assay [6] has the same target. The experiment in a line: Induction of TLR9-mediated immune stimulation in human PBMC assessed as MCP1 production at 10 ug/ml after 24 hrs by luminex multiplex assay (RVb = 0.08 +/- 0.02 ng/ml).
Assay [7] has as its target T2, Toll-like receptor 9 (Mus musculus). The experiment in a line: Activation of mouse TLR9 expressed in HEK293 cells assessed as induction of NF-kappaB activity after 18 hrs by SEAP assay. In kind it is cell-based. An outline of the steps: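 HEK293 cells stably expressing mouse TLR9 were grown in DMEM with 10% heat-inactivated FBS. At 80% confluence they were transiently transfected with a SEAP reporter plasmid (100 ng/well, lipofectamine) for 6 h. Medium was then replaced and agonists were added for 18 h. Supernatant SEAP was read with QuantiBlue substrate at 620-645 nm. Results are expressed as fold NF-κB activity over PBS control.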

Assay [8] concerns the target T1, Toll-like receptor 9 (Homo sapiens). The experiment in a line: Induction of TLR9-mediated immune stimulation in human PBMC assessed as MCP1 production at 2 ug/ml after 24 hrs by luminex multiplex assay (RVb = 0.08 +/- 0.02 ng/ml).
For assay [9] the target is unchanged. The experiment in a line: Induction of TLR9-mediated immune stimulation in human PBMC assessed as MIP1beta production at 10 ug/ml after 24 hrs by luminex multiplex assay (RVb = 0.03 +/- 0.02 ng/ml).

Regarding `Cc1cn([C@H]2C[C@H](OCCOCCOCCOCCOP(=O)(S)O[C@H]3C[C@H](n4cc(C)c(=O)[nH]c4=O)O[C@@H]3COP(=O)(S)O[C@H]3[C@@H](O)[C@H](n4ccc(N)nc4=O)O[C@@H]3COP(=O)(S)O[C@H]3C[C@H](n4cc(C)c(=O)[nH]c4=O)O[C@@H]3COP(=O)(S)O[C@H]3C[C@H](n4cc(C)c(=O)[nH]c4=O)O[C@@H]3COP(=O)(S)O[C@H]3C[C@H](n4ccc5c(=O)[nH]c(N)nc54)O[C@@H]3COP(=O)(S)O[C@H]3[C@@H](O)[C@H](n4ccc(N)nc4=O)O[C@@H]3COP(=O)(S)O[C@H]3C[C@H](n4cc(C)c(=O)[nH]c4=O)O[C@@H]3COP(=O)(S)O[C@H]3[C@@H](O)[C@H](n4cnc5c(=O)[nH]c(N)nc54)O[C@@H]3COP(=O)(S)O[C@H]3C[C@H](n4cc(C)c(=O)[nH]c4=O)O[C@@H]3COP(=O)(S)O[C@H]3[C@@H](O)[C@H](n4ccc(N)nc4=O)O[C@@H]3COP(=O)(S)O[C@H]3C[C@H](n4cc(C)c(=O)[nH]c4=O)O[C@@H]3CO)[C@@H](COP(=O)(S)O[C@H]3[C@@H](O)[C@H](n4ccc(N)nc4=O)O[C@@H]3COP(=O)(S)O[C@H]3C[C@H](n4cc(C)c(=O)[nH]c4=O)O[C@@H]3COP(=O)(S)O[C@H]3C[C@H](n4cc(C)c(=O)[nH]c4=O)O[C@@H]3COP(=O)(S)O[C@H]3C[C@H](n4ccc5c(=O)[nH]c(N)nc54)O[C@@H]3COP(=O)(S)O[C@H]3[C@@H](O)[C@H](n4ccc(N)nc4=O)O[C@@H]3COP(=O)(S)O[C@H]3C[C@H](n4cc(C)c(=O)[nH]c4=O)O[C@@H]3COP(=O)(S)O[C@H]3[C@@H](O)[C@H](n4cnc5c(=O)[nH]c(N)nc54)O[C@@H]3COP(=O)(S)O[C@H]3C[C@H](n4cc(C)c(=O)[nH]c4=O)O[C@@H]3COP(=O)(S)O[C@H]3[C@@H](O)[C@H](n4ccc(N)nc4=O)O[C@@H]3COP(=O)(S)O[C@H]3C[C@H](n4cc(C)c(=O)[nH]c4=O)O[C@@H]3CO)O2)c(=O)[nH]c1=O` (stereo partly drawn), the Activity is 0.17 ng/mL in [1]; “Dose-dependent effect” in assay [2]; 0.08 ng/mL in [3]; 0.7 ng/mL in [4]; 69.9 ng/mL in assay [5]; 7.13 ng/mL in [6]. Further, the Activity result in assay [7] was “Dose-dependent effect”; in assay [8], 0.22 ng/mL; in [9] it was 0.96 ng/mL.
In the case of `Cc1cn([C@H]2C[C@H](OCC(O)COP(=O)(S)O[C@H]3C[C@H](n4cc(C)c(=O)[nH]c4=O)O[C@@H]3COP(=O)(S)O[C@H]3[C@@H](O)[C@H](n4ccc(N)nc4=O)O[C@@H]3COP(=O)(S)O[C@H]3C[C@H](n4cc(C)c(=O)[nH]c4=O)O[C@@H]3COP(=O)(S)O[C@H]3C[C@H](n4cc(C)c(=O)[nH]c4=O)O[C@@H]3COP(=O)(S)O[C@H]3C[C@H](n4ccc5c(=O)[nH]c(N)nc54)O[C@@H]3COP(=O)(S)O[C@H]3[C@@H](O)[C@H](n4ccc(N)nc4=O)O[C@@H]3COP(=O)(S)O[C@H]3C[C@H](n4cc(C)c(=O)[nH]c4=O)O[C@@H]3COP(=O)(S)O[C@H]3[C@@H](O)[C@H](n4cnc5c(=O)[nH]c(N)nc54)O[C@@H]3COP(=O)(S)O[C@H]3C[C@H](n4cc(C)c(=O)[nH]c4=O)O[C@@H]3COP(=O)(S)O[C@H]3[C@@H](O)[C@H](n4ccc(N)nc4=O)O[C@@H]3COP(=O)(S)O[C@H]3C[C@H](n4cc(C)c(=O)[nH]c4=O)O[C@@H]3CO)[C@@H](COP(=O)(S)O[C@H]3[C@@H](O)[C@H](n4ccc(N)nc4=O)O[C@@H]3COP(=O)(S)O[C@H]3C[C@H](n4cc(C)c(=O)[nH]c4=O)O[C@@H]3COP(=O)(S)O[C@H]3C[C@H](n4cc(C)c(=O)[nH]c4=O)O[C@@H]3COP(=O)(S)O[C@H]3C[C@H](n4ccc5c(=O)[nH]c(N)nc54)O[C@@H]3COP(=O)(S)O[C@H]3[C@@H](O)[C@H](n4ccc(N)nc4=O)O[C@@H]3COP(=O)(S)O[C@H]3C[C@H](n4cc(C)c(=O)[nH]c4=O)O[C@@H]3COP(=O)(S)O[C@H]3[C@@H](O)[C@H](n4cnc5c(=O)[nH]c(N)nc54)O[C@@H]3COP(=O)(S)O[C@H]3C[C@H](n4cc(C)c(=O)[nH]c4=O)O[C@@H]3COP(=O)(S)O[C@H]3[C@@H](O)[C@H](n4ccc(N)nc4=O)O[C@@H]3COP(=O)(S)O[C@H]3C[C@H](n4cc(C)c(=O)[nH]c4=O)O[C@@H]3CO)O2)c(=O)[nH]c1=O` (stereo partly drawn), the Activity in assay [1] was 0.19 ng/mL; in assay [2], “Dose-dependent effect”; in [3], 0.11 ng/mL; in assay [4] it was 0.29 ng/mL; in [5], 81.7 ng/mL; in assay [6] it was 1.88 ng/mL. The Activity entry is “Dose-dependent effect” in assay [7], 0.46 ng/mL in [8] and 1.41 ng/mL in [9].

Values taken from ChEMBL document CHEMBL1157912, “Impact of nature and length of linker incorporated in agonists on toll-like receptor 9-mediated immune responses” (J Med Chem, 2010).
